Here are results for 24 molecules from ChEMBL document CHEMBL3853349, “Diversity-Oriented Synthesis as a Strategy for Fragment Evolution against GSK3β” (ACS Med Chem Lett, 2016).

The structures appear in SMILES notation. Calls of active or inactive are those of the source. The calls are words filed in the database; no cut-off is given here.

Assay [1] deals with T1, Glycogen synthase kinase-3 beta (Homo sapiens, UniProt P49841). As to the kind of experiment: Binding affinity to GSK-3 beta (unknown origin) assessed as assessed as thermal shift at 2.5 mM by differential scanning fluorimetry. The method in brief:
(§1)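 Differential scanning fluorimetry on GSK3β, reported as thermal stabilization ΔT in °C. Compounds were tested at 2.5 mM by default; the growth-vector analogue set was run at 1.25 mM for ranking.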
Target sequence in this assay (P49841 whole entry, looked up): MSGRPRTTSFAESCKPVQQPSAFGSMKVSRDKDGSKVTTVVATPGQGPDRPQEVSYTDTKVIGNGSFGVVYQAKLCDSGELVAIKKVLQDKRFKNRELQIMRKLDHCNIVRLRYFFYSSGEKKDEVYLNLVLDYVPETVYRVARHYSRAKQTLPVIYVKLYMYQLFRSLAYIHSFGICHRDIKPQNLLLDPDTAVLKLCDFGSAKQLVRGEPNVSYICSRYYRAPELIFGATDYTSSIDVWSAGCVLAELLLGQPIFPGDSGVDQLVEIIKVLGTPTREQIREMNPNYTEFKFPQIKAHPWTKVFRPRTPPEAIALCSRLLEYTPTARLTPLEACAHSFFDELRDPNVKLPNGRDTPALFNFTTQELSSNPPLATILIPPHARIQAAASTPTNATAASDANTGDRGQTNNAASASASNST

The target in assay [2] is T1, Glycogen synthase kinase-3 beta. In words: Inhibition of recombinant full-length N-terminal GST tagged human GSK-3 beta expressed in baculovirus infected Sf9 insect cells at 1 mM using GSM as substrate after 5 mins by ADP-Glo luminescence assay. The gist of the method:
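Single-point ADP-Glo biochemical inhibition of GSK3β with compound at 1 mM, used to rank analogues alongside DSF.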
Target sequence in this assay (P49841 whole entry, looked up): as above

Assay [3] has the same target. In words: Binding affinity to GSK-3 beta (unknown origin) assessed as thermal shift at 1.25 mM by differential scanning fluorimetry. The gist of the method: as §1
Target sequence in this assay (P49841 whole entry, looked up): as above
For assay [4] the target is unchanged. As to the kind of experiment: Binding affinity to GSK-3 beta (unknown origin) after 30 mins by isothermal titration calorimetry.
Target sequence in this assay (P49841 whole entry): as the sequence (P49841 whole entry, looked up) above
For a further assay, the species on record is Homo sapiens. In words: Selectivity ratio of IC50 for CDK5 (unknown origin) to IC50 for GSK-3 beta (unknown origin).
Assay [5] deals with T1, Glycogen synthase kinase-3 beta. As to the kind of experiment: Inhibition of recombinant full-length N-terminal GST tagged human GSK-3 beta expressed in baculovirus infected Sf9 insect cells using GSM as substrate after 5 mins by ADP-Glo luminescence assay.
Target sequence in this assay (P49841 whole entry): as the sequence (P49841 whole entry, looked up) above
For assay [6] the target is unchanged. In words: Binding affinity to GSK-3 beta (unknown origin) by WaterLOGSY NMR analysis.
Target sequence in this assay (P49841 whole entry, looked up): as above
Assay [7] shares this target. As to the kind of experiment: Binding affinity to GSK-3 beta (unknown origin) by STD NMR analysis.
Target sequence in this assay (P49841 whole entry, looked up): as above

For `CC(C)[C@H]1Nc2cccnc2NC1=O`, the figures for the deltaT in assay [1] and in assay [3] were 2.3 °C and 1.6 °C, respectively. Also, the inhibition in assay [2] was determined as 57%.

With `CC(C)[C@@H]1Nc2cccnc2NC1=O`, in assay [2], the inhibition is 25%. Besides, the deltaT in assay [3] was 0 °C.

As to `C[C@@H]1Nc2ccccc2NC1=O`, in assay [1], the deltaT was 0 °C. In addition, the inhibition in assay [2] came to 9%.

`C[C@H]1Nc2ccccc2NC1=O`: the deltaT in assay [1] was 0 °C. In assay [2], the inhibition is 12%.

For `O=C1Nc2ncccc2N[C@@H]1Cc1ccccc1`, the inhibition in assay [2] is 63%. The deltaT in assay [3] stood at 1.6 °C.

Regarding `O=C1Nc2ncccc2N[C@@H]1Cc1c[nH]c2ccccc12`, in assay [4], binding was characterised by a dissociation constant (Kd) of 9 µM. Moreover, the Ratio IC50 in the assay listed under Homo sapiens is 50. For the same molecule, in assay [5], the IC50 stood at 18 µM. Further, the inhibition in assay [2] stood at 94%. In assay [3], the deltaT worked out at 4.5 °C.

For `C[C@H]1Nc2cccnc2N(C)C1=O`, the deltaT in assay [1] is 0 °C. In addition, in assay [2], the inhibition was found to be 19%.

As to `O=C1Nc2ncccc2N[C@H]1Cc1ccccc1`, the inhibition in assay [2] came out at 55%. Besides, the deltaT in assay [3] stood at 0 °C.

On to `O=C1Nc2ncccc2N[C@H]1Cc1c[nH]c2ccccc12`, for which, in assay [5], the IC50 is 322 µM. The inhibition in assay [2] stood at 76%. For the same molecule, the deltaT in assay [3] amounted to 1.7 °C.

`O=C1Nc2ncccc2N[C@@H]1Cc1ccc(O)cc1`: the inhibition in assay [2] worked out at 88%. Further, the deltaT in assay [3] is 2.9 °C.

Consider `Cc1nc2cccnc2[nH]c1=O`, for which the inhibition in assay [2] was determined as 35%. Moreover, the deltaT in assay [3] came out at 0.5 °C.

In the case of `C[C@H]1Nc2ccncc2NC1=O`, in assay [1], the deltaT was found to be 1.6 °C. In addition, the inhibition in assay [2] worked out at 61%.

`C[C@@H]1Nc2cccnc2NC1=O`: the values for the deltaT in assay [1] and in assay [3] were 0.5 °C and 0 °C, respectively. Besides, the inhibition in assay [2] was 19%.

Turning to `CC1(C)Nc2cccnc2NC1=O`, the deltaT in assay [1] was 0.7 °C. For the same molecule, in assay [2], the inhibition came out at 26%.

Turning to `C[C@@H]1Nc2ccncc2NC1=O`, in assay [1], the deltaT came out at 1.4 °C. The inhibition in assay [2] stood at 69%.

For the molecule `O=C1Nc2ncccc2N2C[C@H](O)C[C@@H]12`, in assay [1], the deltaT turned out to be 0.8 °C.

Consider `C[C@@H]1Nc2cnccc2NC1=O`, for which the deltaT in assay [1] stood at 0.5 °C. Moreover, the inhibition in assay [2] turned out to be 29%.

Take `C[C@@H]1CNc2ncccc2N1`: the deltaT in assay [1] was found to be 0 °C. The inhibition in assay [2] was 17%.

For `C[C@H]1Nc2cnccc2NC1=O`, the deltaT in assay [1] was found to be 0.5 °C. In addition, in assay [2], the inhibition was determined as 25%.

As to `C[C@@H]1Nc2ncccc2NC1=O`, the deltaT in assay [1] is 1 °C. The inhibition in assay [2] is 63%.

Consider `C[C@H]1Nc2ncccc2NC1=O`, for which the deltaT in assay [1] was 1.4 °C. In addition, the inhibition in assay [2] is 66%.

Turning to `O=C1Nc2ncccc2N[C@H]1Cc1ccc(O)cc1`, the inhibition in assay [2] was 78%. The deltaT in assay [3] was found to be 2.1 °C.

Take `O=C1Nc2ncccc2N[C@H]1CO`: the deltaT in assay [1] amounted to 0.5 °C.

In the case of `C[C@H]1Nc2cccnc2NC1=O`, the outcome in assay [6] and in assay [7] was Active. In assay [4], the Kd turned out to be 600 µM. For the same molecule, the deltaT in assay [1] is 1.7 °C; in assay [3], 1 °C. Moreover, in assay [2], the inhibition came out at 46%.
